Measured values of several laboratories.
Protocols differ between the studies behind these lines. In brackets after ≈: the same amount, converted by molar mass.

Structure (SMILES) | test | system | setting | quantity | result
Cc1nccn1CC1CCc2c(c3ccccc3n2C)C1=O (stereo not drawn) |  | PBS | 2 h, pH 7.4, 25 °C | kinetic solubility | 110 µM (≈ 32.3 µg/mL)
CN1CCN(c2cccc(-c3ccc4ncnc(Nc5ccc(Cl)c(Cl)c5)c4c3)c2)CC1 |  | aqueous buffer | pH 7.4, 25 °C | thermodynamic solubility | < 1.7 µM
Fc1ccccc1Nc1nc(-c2ccncc2)nc2c1CNCC2 |  | PBS | 24 h, pH 7.4 | thermodynamic solubility | 596 µM
N#Cc1ccc(C[C@H](Nc2c(Nc3ccc(F)cc3)c(=O)c2=O)C(=O)N2CCc3ccccc32)cc1 |  | aqueous buffer | 2 h, pH 7.4, 37 °C | kinetic solubility | 11.8 µM (≈ 5.67 µg/mL)
CCN(CC)CCNC(=O)c1cc(S(C)(=O)=O)cnc1OC |  | PBS | 2 h, pH 7.4, 25 °C | kinetic solubility | 393 µM (≈ 129 µg/mL)
O=[N+]([O-])c1ccc(Nc2ncnc3ccc(-c4cccc(N5CCOCC5)c4)cc23)cc1C(F)(F)F |  | aqueous buffer | pH 7.4, 25 °C | thermodynamic solubility | < 0.4 µM
N#Cc1ccc(C[C@H](Nc2nnc(-c3ccc(F)cc3)s2)C(=O)N2CCc3ccccc32)cc1 |  | aqueous buffer | 2 h, pH 7.4, 37 °C | kinetic solubility | 4.5 µM (≈ 2.11 µg/mL)
Cc1ccccc1CN1C(=O)C2=C(CCN(Cc3ccccc3)C2)N2CCN=C12 | shake flask | aqueous buffer | pH 4.5 | solubility | 98600 µg/mL (≈ 255 mM)
O=C(Nc1ccc(OC(F)(F)F)cc1)N[C@H]1CC[C@H](Oc2ccc(C(=O)O)cc2)CC1 |  | simulated gastric fluid | 15 min, pH 1, 37 °C, acidic | solubility | 0.0023 µg/mL (≈ 5.25e-06 mM)
CN1CCN(c2cccc(-c3ccc4ncnc(Nc5ccc(Cl)c(C(F)(F)F)c5)c4c3)c2)CC1 |  | aqueous buffer | pH 7.4, 25 °C | thermodynamic solubility | < 1.4 µM
N#Cc1ccc(C[C@H](NC(=O)Nc2ccc(F)cc2)C(=O)N2CCc3ccccc32)cc1 |  | aqueous buffer | 2 h, pH 7.4, 37 °C | kinetic solubility | 10.5 µM (≈ 4.5 µg/mL)
CCCCCCCCCCCCCCCC(=O)NCCO |  | aqueous buffer | 12 h, pH 6.8, 37 °C | thermodynamic solubility | < 16 µg/mL
N#Cc1ccc(C[C@H](NC(=O)c2cc3cc(F)ccc3[nH]2)C(=O)N2CCc3ccccc32)cc1 |  | aqueous buffer | 2 h, pH 7.4, 37 °C | kinetic solubility | 1 µM (≈ 0.452 µg/mL)
CCCCCCCCCCCCCCCC(=O)NCCOC(=O)C[C@@H](CN)CC(C)C |  | aqueous buffer | 12 h, pH 6.8, 37 °C | thermodynamic solubility | 3780 µg/mL
C=CCn1c(=O)c2cnc(Nc3ccc(N4CCN(C)CC4)cc3)nc2n1-c1ccc2c(n1)[C@@](O)(CC)CC2 |  | PBS | pH 7.4 | thermodynamic solubility | 2130 µM
